Experimental data from ChEMBL document CHEMBL5303300, “EUbOPEN Chemogenomics Library - Multiplex” (2023).
Where “and” joins values, the source holds several entries; their conditions need not be identical. Equal entries are not always repeated.

Tests used:
[1] = system: Fibroblast; test: Multiplex assay against human fibroblast; assay type: toxicity, cell-based; details: number of replicates 2
How it was run: (§1)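 With compound added, live cells were imaged on a CQ1 microscope at 37°C and 5% CO2; staining with Hoechst33342, BioTracker Green Microtubule Cytoskeleton Dye, MitoTracker Red and Annexin V Alexa Fluor 680 had been done at seeding. The CellPathfinder machine-learning gating scheme split cells into Hoechst high-intensity objects or normal cells, normal cells into healthy, pyknosed or fragmented nuclei, and pyknosed cells into mitotic or apoptotic. The tubulin, mitochondrial-mass and membrane-permeability phenotypes are per cents of healthy-nucleus cells.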

[2] = system: U2OS; test: Multiplex assay against U2OS; assay type: toxicity, cell-based; details: human, number of replicates 2; how it was run: as §1
[3] = 12 h, 1 µM, compound concentration 1 uM
[4] = 12 h, 10 µM, compound concentration 10 uM
[5] = 24 h, 1 µM, compound concentration 1 uM
[6] = 24 h, 10 µM, compound concentration 10 uM
[7] = 48 h, 1 µM, compound concentration 1 uM
[8] = 48 h, 10 µM, compound concentration 10 uM

C[C@H](N)Cn1ccc2cc(F)c(Cl)cc21.O=C(O)/C=C/C(=O)O
Population Apoptotic (%) [1, 3]: 44% and 40% | Population Fragmented Nuclei (%) [1, 3]: 14% | Population Healthy Nuclei (%) [1, 3]: 74% and 61% | Population Hoechst High Intensity Objects (%) [1, 3]: 0% | Population Membrane Permeable-Phenotype (%) [1, 3]: 5% and 6% | Population Mitochondria Different-Phenotype (%) [1, 3]: 0% and 1% | Population Mitotic Cells (%) [1, 3]: 55% and 60% | Population Normal (%) [1, 3]: 100% | Population Pyknosed Nuclei (%) [1, 3]: 11% and 24% | Population Tubulin-Different-Phenotype (%) [1, 3]: 14% and 11% | Total Cell Count [1, 3]: 252 and 208 | Population Apoptotic (%) [1, 4]: 45% and 37% | Population Fragmented Nuclei (%) [1, 4]: 14% and 22% | Population Healthy Nuclei (%) [1, 4]: 69% and 58% | Population Hoechst High Intensity Objects (%) [1, 4]: 0% | Population Membrane Permeable-Phenotype (%) [1, 4]: 11% and 12% | Population Mitochondria Different-Phenotype (%) [1, 4]: 3% and 6% | Population Mitotic Cells (%) [1, 4]: 54% and 62% | Population Normal (%) [1, 4]: 100% | Population Pyknosed Nuclei (%) [1, 4]: 16% and 19% | Population Tubulin-Different-Phenotype (%) [1, 4]: 24% and 26% | Total Cell Count [1, 4]: 189 and 184 | Population Apoptotic (%) [1, 5]: 42% and 68% | Population Healthy Nuclei (%) [1, 5]: 25% and 72% | Population Hoechst High Intensity Objects (%) [1, 5]: 1% and 0% | Population Mitochondria Different-Phenotype (%) [1, 5]: 2% and 1% | Population Mitotic Cells (%) [1, 5]: 57% and 31% | Population Normal (%) [1, 5]: 98% and 99% | Population Pyknosed Nuclei (%) [1, 5]: 23% and 11% | Total Cell Count [1, 5]: 149 and 256 | Population Apoptotic (%) [1, 6]: 53% and 51% | Population Fragmented Nuclei (%) [1, 6]: 24% and 28% | Population Healthy Nuclei (%) [1, 6]: 63% and 56% | Population Hoechst High Intensity Objects (%) [1, 6]: 0% | Population Membrane Permeable-Phenotype (%) [1, 6]: 4% and 7% | Population Mitochondria Different-Phenotype (%) [1, 6]: 0% and 5% | Population Mitotic Cells (%) [1, 6]: 46% and 48% | Population Normal (%) [1, 6]: 99% and 100% | Population Pyknosed Nuclei (%) [1, 6]: 12% and 14% | Population Tubulin-Different-Phenotype (%) [1, 6]: 23% and 28% | Total Cell Count [1, 6]: 208 | Population Apoptotic (%) [1, 7]: 65% and 56% | Population Fragmented Nuclei (%) [1, 7]: 18% and 21% | Population Healthy Nuclei (%) [1, 7]: 67% and 59% | Population Hoechst High Intensity Objects (%) [1, 7]: 0% | Population Membrane Permeable-Phenotype (%) [1, 7]: 4% and 5% | Population Mitochondria Different-Phenotype (%) [1, 7]: 0% and 1% | Population Mitotic Cells (%) [1, 7]: 34% and 43% | Population Normal (%) [1, 7]: 100% and 99% | Population Pyknosed Nuclei (%) [1, 7]: 13% and 18% | Population Tubulin-Different-Phenotype (%) [1, 7]: 7% and 9% | Total Cell Count [1, 7]: 258 and 233 | Population Apoptotic (%) [1, 8]: 60% and 65% | Population Fragmented Nuclei (%) [1, 8]: 33% and 30% | Population Healthy Nuclei (%) [1, 8]: 58% and 60% | Population Hoechst High Intensity Objects (%) [1, 8]: 0% | Population Membrane Permeable-Phenotype (%) [1, 8]: 4% and 6% | Population Mitochondria Different-Phenotype (%) [1, 8]: 0% and 1% | Population Mitotic Cells (%) [1, 8]: 40% and 35% | Population Normal (%) [1, 8]: 99% | Population Pyknosed Nuclei (%) [1, 8]: 7% and 9% | Population Tubulin-Different-Phenotype (%) [1, 8]: 22% and 18% | Total Cell Count [1, 8]: 255 and 217 | Population Apoptotic (%) [2, 3]: 47% and 66% | Population Fragmented Nuclei (%) [2, 3]: 4% and 8% | Population Healthy Nuclei (%) [2, 3]: 87% and 84% | Population Hoechst High Intensity Objects (%) [2, 3]: 0% | Population Membrane Permeable-Phenotype (%) [2, 3]: 0% | Population Mitochondria Different-Phenotype (%) [2, 3]: 0% | Population Mitotic Cells (%) [2, 3]: 52% and 33% | Population Normal (%) [2, 3]: 99% and 100% | Population Pyknosed Nuclei (%) [2, 3]: 8% and 6% | Population Tubulin-Different-Phenotype (%) [2, 3]: 94% and 44% | Population Apoptotic (%) [2, 4]: 40% and 50% | Population Fragmented Nuclei (%) [2, 4]: 5% and 12% | Population Healthy Nuclei (%) [2, 4]: 88% and 75% | Population Hoechst High Intensity Objects (%) [2, 4]: 0% | Population Membrane Permeable-Phenotype (%) [2, 4]: 1% and 8% | Population Mitochondria Different-Phenotype (%) [2, 4]: 1% and 0% | Population Mitotic Cells (%) [2, 4]: 60% and 50% | Population Normal (%) [2, 4]: 99% and 100% | Population Pyknosed Nuclei (%) [2, 4]: 6% and 12% | Population Tubulin-Different-Phenotype (%) [2, 4]: 62% and 37% | Population Apoptotic (%) [2, 5]: 100% and 62% | Population Fragmented Nuclei (%) [2, 5]: 6% and 1% | Population Healthy Nuclei (%) [2, 5]: 91% and 90% | Population Hoechst High Intensity Objects (%) [2, 5]: 0% | Population Membrane Permeable-Phenotype (%) [2, 5]: 0% | Population Mitochondria Different-Phenotype (%) [2, 5]: 0% | Population Normal (%) [2, 5]: 100% and 99% | Population Pyknosed Nuclei (%) [2, 5]: 2% and 7% | Population Tubulin-Different-Phenotype (%) [2, 5]: 54% and 88% | Population Apoptotic (%) [2, 6]: 42% and 80% | Population Fragmented Nuclei (%) [2, 6]: 3% and 9%
